Columns and labels:
[1] = DPPH free radical scavenging; assay type: biochemical; settings: read-out: DPPH scavenging activity IC50; stable DPPH radical; mean ± SE, n = 3
Method in brief: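 Radical-scavenging capacity of the test compounds toward DPPH was measured by a modified Zheleva-Dimitrova procedure. Scavenging activity was recorded and IC50 values were derived from it. Data are mean ± SE, n = 3.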

HCT-116 cell line = assay: MTT assay, HCT-116; assay type: cell-based; settings: for antitumor effect (in words): HCT-116, MTT assay, compared to DOX
HepG2 cell line = assay: MTT assay, HepG2; assay type: cell-based; settings: for antitumor effect (in words): HepG2, MTT assay, compared to DOX
MCF-7 cell line = assay: MTT assay, MCF-7; assay type: cell-based; settings: for antitumor effect (in words): MCF-7, MTT assay, compared to DOX
[2] = test system: WI-38 normal cells (human lung fibroblast); assay: MTT assay, WI-38 normal cells; assay type: cell-based

| SMILES | IC50 [1] | antitumor effect (in words) (HCT-116 cell line) | antitumor effect (in words) (HepG2 cell line) | antitumor effect (in words) (MCF-7 cell line) | cytotoxic effect on normal cells (in words) [2] | IC50 (HCT-116 cell line; Homo sapiens, HCT-116) | IC50 (HepG2 cell line; Homo sapiens, HepG2) | IC50 (MCF-7 cell line; Homo sapiens, MCF7) |
| --- | --- | --- | --- | --- | --- | --- | --- | --- |
| NC1=NN(c2ccccc2)C(=O)C1/N=N/c1ccc(C(=O)C=Cc2ccco2)cc1 (stereo not drawn) [Compound 3f, (E)-3-Amino-4-((4-(3-(furan-2-yl)acryloyl)phenyl)diazenyl)-1-phenyl-1H-pyrazol-5(4H)-one] | 27.25 ± 0.19 µM | impressive antitumor effects | impressive antitumor effects | impressive antitumor effects |  |  |  |  |
| NC1=NN(c2ccccc2)C(=O)C1/N=N/c1ccc(C(=O)/C=C/c2ccccc2O)cc1 (stereo not drawn) [Compound 3d, 5-Amino-4-((E)-(4-((E)-3-(2-hydroxyphenyl)acryloyl)phenyl)diazenyl)-2-phenyl-2,4-dihydro-3H-pyrazol-3-one] | 48.59 ± 0.28 µM | moderate effect | moderate effect | moderate effect |  |  |  |  |
| NC1=NN(c2ccccc2)C(=O)C1/N=N/c1ccc(C(=O)C=Cc2ccccc2)cc1 (stereo not drawn) [Compound 3a, 5-Amino-4-((E)-(4-cinnamoylphenyl)diazenyl)-2-phenyl-2,4-dihydro-3H-pyrazol-3-one] | 21.4 ± 0.17 µM | impressive antitumor effects | impressive antitumor effects | impressive antitumor effects |  |  |  |  |
| O=C1O[C@H]([C@@H](O)CO)C(O)=C1O [L-ascorbic acid, reference compound] | 16.81 ± 0.1 µM |  |  |  |  |  |  |  |
| NC1=NN(c2ccccc2)C(=O)C1/N=N/c1ccc(C(=O)/C=C/c2ccc(O)cc2)cc1 (stereo not drawn) [Compound 3c, 5-Amino-4-((E)-(4-((E)-3-(4-hydroxyphenyl)acryloyl)phenyl)diazenyl)-2-phenyl-2,4-dihydro-3H-pyrazol-3-one] | 94.18 ± 0.45 µM | weak effect | weak effect | weak effect |  |  |  |  |
| CN(C)c1ccc(/C=C/C(=O)c2ccc(/N=N\C3C(=O)N(c4ccccc4)N=C3N)cc2)cc1 (stereo not drawn) [Compound 3e, 5-Amino-4-((Z)-(4-((E)-3-(4-(dimethylamino)phenyl)acryloyl)phenyl)diazenyl)-2-phenyl-2,4-dihydro-3H-pyrazol-3-one] | 32.79 ± 0.21 µM | moderate effect | moderate effect | moderate effect |  |  |  |  |
| COc1cc(/C=C/C(=O)c2ccc(/N=N/C3C(=O)N(c4ccccc4)N=C3N)cc2)ccc1O (stereo not drawn) [Compound 3b, 5-Amino-4-((E)-(4-((E)-3-(4-hydroxy-3-methoxyphenyl)acryloyl)phenyl)diazenyl)-2-phenyl-2,4-dihydro-3H-pyrazol-3-one] | 19.95 ± 0.14 µM |  |  |  | safe toxic profile on normal cells | 6.34 ± 0.5 µM | 5.03 ± 0.4 µM | 3.92 ± 0.2 µM |
| NC1=NN(c2ccccc2)C(=O)C1/N=N/c1ccc(C(=O)/C=C/C=C/c2ccccc2)cc1 (stereo not drawn) [Compound 3g, 5-Amino-2-phenyl-4-((E)-(4-((2E,4E)-5-phenylpenta-2,4-dienoyl)phenyl)diazenyl)-2,4-dihydro-3H-pyrazol-3-one] | 73.63 ± 0.39 µM | weak effect | weak effect | weak effect |  |  |  |  |

Source: paper PMC12023741 (RSC Advances, 2025)
